Experimental findings from the M2OR odorant receptor database are described below.

Common to all, as to settings: stereoisomer not certain
One assay has as its target T1, UniProt Q8VGU3.
T1 sequence (whole entry): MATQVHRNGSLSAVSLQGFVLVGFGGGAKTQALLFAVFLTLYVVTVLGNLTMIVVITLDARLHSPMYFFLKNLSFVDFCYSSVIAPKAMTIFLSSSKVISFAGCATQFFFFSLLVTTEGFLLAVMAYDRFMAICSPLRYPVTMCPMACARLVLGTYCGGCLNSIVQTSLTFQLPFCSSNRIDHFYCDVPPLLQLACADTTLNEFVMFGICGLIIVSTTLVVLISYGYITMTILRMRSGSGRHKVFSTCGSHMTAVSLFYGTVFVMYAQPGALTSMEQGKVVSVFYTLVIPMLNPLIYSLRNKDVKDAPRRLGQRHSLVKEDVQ
The essentials: (§1)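 Assay methods differ from source to source, frequently being transient luciferase assays in mammalian cell lines. For each receptor–molecule pair, the label responsive (active) applies when the original authors judged the measured signal statistically different from baseline, and non-responsive (inactive) applies otherwise.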

Another assay concerns the target T2, UniProt Q8VGV7.
T2 sequence (whole entry): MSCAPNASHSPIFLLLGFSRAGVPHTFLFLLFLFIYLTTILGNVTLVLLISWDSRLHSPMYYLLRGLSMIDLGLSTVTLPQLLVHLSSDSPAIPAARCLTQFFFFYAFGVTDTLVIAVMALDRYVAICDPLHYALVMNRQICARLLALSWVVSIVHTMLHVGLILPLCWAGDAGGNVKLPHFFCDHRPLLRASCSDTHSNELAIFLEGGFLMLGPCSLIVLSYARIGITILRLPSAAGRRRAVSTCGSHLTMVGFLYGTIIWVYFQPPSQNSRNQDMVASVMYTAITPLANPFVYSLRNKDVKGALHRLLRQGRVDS
An outline of the steps:
as §1

In a further assay the target is T3, UniProt Q8VGX3.
T3 sequence (whole entry): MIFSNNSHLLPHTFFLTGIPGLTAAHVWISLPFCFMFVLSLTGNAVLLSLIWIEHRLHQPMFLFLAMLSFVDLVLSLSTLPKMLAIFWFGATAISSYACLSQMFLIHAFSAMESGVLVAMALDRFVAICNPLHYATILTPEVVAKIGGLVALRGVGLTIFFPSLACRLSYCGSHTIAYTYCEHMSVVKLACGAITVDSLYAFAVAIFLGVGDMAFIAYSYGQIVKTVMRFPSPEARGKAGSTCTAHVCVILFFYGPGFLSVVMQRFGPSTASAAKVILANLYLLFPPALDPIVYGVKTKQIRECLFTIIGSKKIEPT
The essentials:
as §1

The target of another assay is T4, UniProt Q8VGX5.
T4 sequence (whole entry): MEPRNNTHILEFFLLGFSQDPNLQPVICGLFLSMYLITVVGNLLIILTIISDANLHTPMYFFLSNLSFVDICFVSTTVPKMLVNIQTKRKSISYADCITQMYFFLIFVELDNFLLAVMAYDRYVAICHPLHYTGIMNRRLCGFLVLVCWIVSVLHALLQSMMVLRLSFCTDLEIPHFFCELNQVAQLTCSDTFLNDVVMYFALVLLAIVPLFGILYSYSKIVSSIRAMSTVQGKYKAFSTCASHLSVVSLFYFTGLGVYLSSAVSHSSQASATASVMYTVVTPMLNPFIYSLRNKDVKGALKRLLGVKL
The essentials: as §1

Another assay has as its target T5, UniProt Q8VGM2.
T5 sequence (whole entry): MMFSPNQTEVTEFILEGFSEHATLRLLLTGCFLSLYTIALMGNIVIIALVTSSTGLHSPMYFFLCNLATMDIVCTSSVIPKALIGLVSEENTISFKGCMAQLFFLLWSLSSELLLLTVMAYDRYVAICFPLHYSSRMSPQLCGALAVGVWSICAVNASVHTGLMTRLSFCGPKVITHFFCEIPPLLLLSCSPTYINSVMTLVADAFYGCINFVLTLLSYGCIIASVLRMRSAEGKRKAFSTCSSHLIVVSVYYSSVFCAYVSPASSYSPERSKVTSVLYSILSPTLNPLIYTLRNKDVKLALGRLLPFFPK
The essentials:
as §1

Another assay deals with T6, UniProt Q8VGP6.
T6 sequence (whole entry): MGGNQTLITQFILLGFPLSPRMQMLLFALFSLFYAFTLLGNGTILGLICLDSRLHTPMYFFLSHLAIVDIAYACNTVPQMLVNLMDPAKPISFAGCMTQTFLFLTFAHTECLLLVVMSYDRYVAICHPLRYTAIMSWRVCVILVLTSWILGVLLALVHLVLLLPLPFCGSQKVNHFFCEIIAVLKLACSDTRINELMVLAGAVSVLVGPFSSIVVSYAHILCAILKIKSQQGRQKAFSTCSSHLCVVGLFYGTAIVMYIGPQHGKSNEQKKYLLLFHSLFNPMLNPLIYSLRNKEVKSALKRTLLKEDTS
An outline of the steps: as §1

The target in another assay is T7, UniProt Q8VGQ3.
T7 sequence (whole entry): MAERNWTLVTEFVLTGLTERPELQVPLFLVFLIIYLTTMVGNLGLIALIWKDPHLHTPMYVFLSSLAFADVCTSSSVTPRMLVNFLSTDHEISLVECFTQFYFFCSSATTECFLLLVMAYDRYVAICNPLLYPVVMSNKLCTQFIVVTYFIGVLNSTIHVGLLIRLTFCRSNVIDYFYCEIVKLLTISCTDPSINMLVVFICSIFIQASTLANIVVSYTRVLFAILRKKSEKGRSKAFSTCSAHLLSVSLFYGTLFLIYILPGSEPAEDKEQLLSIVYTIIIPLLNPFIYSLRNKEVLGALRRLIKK
An outline of the steps:
as §1

A further assay has as its target T8, UniProt Q8VGT4.
T8 sequence (whole entry): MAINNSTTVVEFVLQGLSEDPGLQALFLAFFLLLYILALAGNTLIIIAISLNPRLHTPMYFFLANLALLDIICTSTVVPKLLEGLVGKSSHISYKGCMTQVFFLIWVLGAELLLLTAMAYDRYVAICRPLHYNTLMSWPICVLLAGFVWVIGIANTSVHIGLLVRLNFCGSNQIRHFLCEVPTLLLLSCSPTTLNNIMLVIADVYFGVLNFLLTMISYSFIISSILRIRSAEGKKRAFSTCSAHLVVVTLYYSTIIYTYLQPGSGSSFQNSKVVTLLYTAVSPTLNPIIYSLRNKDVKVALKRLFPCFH
The essentials:
as §1

The next assay has as its target T9, UniProt Q8VGV1.
T9 sequence (whole entry): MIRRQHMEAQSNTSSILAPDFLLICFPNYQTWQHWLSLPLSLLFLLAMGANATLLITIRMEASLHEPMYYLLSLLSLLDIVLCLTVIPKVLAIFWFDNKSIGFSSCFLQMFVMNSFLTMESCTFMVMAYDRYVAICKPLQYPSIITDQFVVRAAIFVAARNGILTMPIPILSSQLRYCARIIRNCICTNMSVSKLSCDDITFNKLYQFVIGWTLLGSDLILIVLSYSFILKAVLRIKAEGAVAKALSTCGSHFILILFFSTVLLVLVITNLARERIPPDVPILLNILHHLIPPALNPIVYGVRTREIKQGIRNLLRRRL
The essentials: as §1

Another assay concerns the target T10, UniProt Q8VGW5.
T10 sequence (whole entry): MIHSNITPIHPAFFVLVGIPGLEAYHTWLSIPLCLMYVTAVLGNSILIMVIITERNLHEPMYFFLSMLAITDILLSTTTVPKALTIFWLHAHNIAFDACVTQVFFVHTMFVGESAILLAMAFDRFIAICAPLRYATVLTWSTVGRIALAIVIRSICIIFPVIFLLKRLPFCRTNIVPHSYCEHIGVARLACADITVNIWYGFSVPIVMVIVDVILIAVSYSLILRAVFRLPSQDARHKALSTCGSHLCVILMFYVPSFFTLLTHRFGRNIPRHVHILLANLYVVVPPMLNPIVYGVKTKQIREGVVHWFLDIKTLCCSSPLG
The essentials: as §1

As to `C=CC(C)=CCC=C(C)CCC=C(C)C`, the “odorant receptor agonist call” value with UniProt Q8VGU3, with UniProt Q8VGV7, with UniProt Q8VGX3 and in the assay with UniProt Q8VGX5 was “inactive” each time.
As for `CCc1occc(=O)c1O`, the “odorant receptor agonist call” value with UniProt Q8VGU3, with UniProt Q8VGV7 and in the assay with UniProt Q8VGX3 was “inactive” throughout. For the same molecule, the “odorant receptor agonist call” value with UniProt Q8VGX5 is “active”.
For `CCCCCCC(C)=O`, the “odorant receptor agonist call” value with UniProt Q8VGM2, with UniProt Q8VGP6, in the assay with UniProt Q8VGQ3, with UniProt Q8VGT4, with UniProt Q8VGU3 and in the assay with UniProt Q8VGV1 was “inactive” in each case. Also, the “odorant receptor agonist call” value with UniProt Q8VGV7, with UniProt Q8VGX3 and with UniProt Q8VGX5 was “inactive” each time.
With `C=CC(=C)CCC=C(C)CCC=C(C)C`, the “odorant receptor agonist call” value in the assay with UniProt Q8VGU3, with UniProt Q8VGV7, with UniProt Q8VGX3 and with UniProt Q8VGX5 was “inactive” throughout.
Turning to `CCC(C(=O)O)c1ccccc1` (configuration not stated), the “odorant receptor agonist call” value with UniProt Q8VGM2, in the assay with UniProt Q8VGP6, in the assay with UniProt Q8VGQ3, with UniProt Q8VGT4, in the assay with UniProt Q8VGV1 and with UniProt Q8VGX5 was “inactive” each time.
With `CC12CCC(CC1=O)C2(C)C` (configuration not stated), the “odorant receptor agonist call” value with UniProt Q8VGM2, with UniProt Q8VGP6, with UniProt Q8VGQ3, with UniProt Q8VGU3, in the assay with UniProt Q8VGV1 and with UniProt Q8VGV7 was “inactive” throughout. Further, the “odorant receptor agonist call” value with UniProt Q8VGX3 is “inactive”. Moreover, the “odorant receptor agonist call” value with UniProt Q8VGT4 and in the assay with UniProt Q8VGX5 was “active” throughout.
`CC(C)CS`: the “odorant receptor agonist call” value with UniProt Q8VGU3, in the assay with UniProt Q8VGV7, in the assay with UniProt Q8VGX3 and in the assay with UniProt Q8VGX5 was “inactive” throughout.
For the molecule `CCCCCO`, the “odorant receptor agonist call” value with UniProt Q8VGM2, with UniProt Q8VGP6, with UniProt Q8VGQ3, in the assay with UniProt Q8VGT4, with UniProt Q8VGV1 and in the assay with UniProt Q8VGX5 was “inactive” throughout.
As for `CCCCC=O`, the “odorant receptor agonist call” value in the assay with UniProt Q8VGU3, with UniProt Q8VGV7, with UniProt Q8VGX3 and in the assay with UniProt Q8VGX5 was “inactive” throughout. In addition, the “odorant receptor agonist call” value with UniProt Q8VGW5 was “active”.
For the molecule `CCCC(C)=O`, the “odorant receptor agonist call” value with UniProt Q8VGM2, in the assay with UniProt Q8VGP6, in the assay with UniProt Q8VGQ3, in the assay with UniProt Q8VGT4, with UniProt Q8VGV1 and with UniProt Q8VGW5 was “inactive” in each case. In addition, the “odorant receptor agonist call” value in the assay with UniProt Q8VGX5 was “inactive”.
For the molecule `O=C(O)CCCCCCCCC(=O)O`, the “odorant receptor agonist call” value with UniProt Q8VGU3, with UniProt Q8VGV7, in the assay with UniProt Q8VGX3 and with UniProt Q8VGX5 was “inactive” in each case.
In the case of `O=C1CCOc2ccccc21`, the “odorant receptor agonist call” value in the assay with UniProt Q8VGM2, with UniProt Q8VGP6, in the assay with UniProt Q8VGQ3, in the assay with UniProt Q8VGT4, with UniProt Q8VGU3 and in the assay with UniProt Q8VGV1 was “inactive” each time. In addition, the “odorant receptor agonist call” value with UniProt Q8VGV7 and in the assay with UniProt Q8VGX3 was “inactive” each time. In addition, the “odorant receptor agonist call” value with UniProt Q8VGX5 was “active”.
With `O=c1ccc2ccccc2o1`, the “odorant receptor agonist call” value with UniProt Q8VGM2, in the assay with UniProt Q8VGP6, with UniProt Q8VGQ3, with UniProt Q8VGT4 and in the assay with UniProt Q8VGV1 was “inactive” throughout. Further, the “odorant receptor agonist call” value with UniProt Q8VGX5 is “active”.
